Laboratory results as given in ChEMBL document CHEMBL1122670, “Synthesis of previously inaccessible quinazolines and 1,4-benzodiazepines as potential anticonvulsants” (J Med Chem, 1984).
Activity calls are given as the source filed them.

Experiments:
Mus musculus [1] = species: Mus musculus; assay: Compound was determined in rotarod test and expressed as TD50; I = Inactive.; type: ADME, organism-based; settings: in vivo
Method in brief: (§1)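 ADD Program screen in mice. Doses of 30, 100, 300 and 600 mg/kg were given, four animals per dose, with tests at 30 min and at 4 h. sc Met endpoint: no threshold seizure (single clonic spasm of 5 s) after an sc convulsant dose 99 of pentylenetetrazol. Rotorod assessed acute neurotoxicity. ED50/TD50 were estimated graphically; Litchfield-Wilcoxon 95% confidence limits were added for selected cases.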

Mus musculus [2] = assay: Evaluated for seizure threshold test at a dose 25 mg/kg &MMT is the maximal metrazole threshold to tonic flexion; I = Inactive.; type: functional, organism-based; design: dose 25 mg/kg
Method in brief: (§2)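 0.5% pentylenetetrazol (with 0.9% NaCl and 0.001% heparin) was infused into a lateral tail vein at 6.31 μL/s. Time to 3 s of persistent clonus (MST) or hindlimb tonic flexion (MMT) was converted to mg/kg infused. Tested at 0.5 h (some at 4 h or 1 h). Results are % change from controls, by Student's t test.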

Mus musculus [3] = assay: Effective dose (ED50) was determined in sc Met (pentylenetetrazole) seizure threshold test; I = Inactive.; type: functional, organism-based; method in brief: as §1
Mus musculus [4] = assay: Evaluated for seizure threshold test at a dose 25 mg/kg &MST is the metrazole seizure threshold to persistent clonus; I = Inactive.; type: functional, organism-based; design: dose 25 mg/kg; method in brief: as §2
[5] = Compound was determined in rotarod test and expressed as TD50; type: ADME, organism-based; settings: mouse, in vivo
Method in brief: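 ADD Program screen in mice. Doses of 30, 100, 300 and 600 mg/kg were given, four animals per dose, with tests at 30 min and at 4 h. sc Met endpoint: no threshold seizure (single clonic spasm of 5 s) after an sc convulsant dose 99 of pentylenetetrazol. Rotorod assessed acute neurotoxicity.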

Mus musculus [6] = assay: Evaluated for seizure threshold test at a dose 300 mg/kg & MMT is the maximal metrazole threshold to tonic flexion; type: functional; method in brief: as §2
Mus musculus [7] = assay: Effective dose (ED50) was determined in sc Met (pentylenetetrazole) seizure threshold test; type: functional; method in brief: as §1
Mus musculus [8] = assay: Evaluated for seizure threshold test at a dose 300 mg/kg & MST is the metrazole seizure threshold to persistent clonus; I = Inactive.; type: functional, organism-based; design: dose 300 mg/kg; method in brief: as §2
Mus musculus [9] = assay: Evaluated for seizure threshold test at a dose 30 mg/kg &MMT is the maximal metrazole threshold to tonic flexion.; type: functional
Method in brief: (§3)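 At 0.5 h (some at 1 or 4 h), 0.5% pentylenetetrazol in 0.9% NaCl with 0.001% heparin was infused into the tail vein at 6.31 μL/s. Time to 3 s persistent clonus (MST) or tonic flexion (MMT) was converted to mg/kg, reported as % change vs controls, Student's t test.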

Mus musculus [10] = assay: Evaluated for seizure threshold test at a dose 50 mg/kg &MMT is the maximal metrazole threshold to tonic flexion.; type: functional; method in brief: as §3
Mus musculus [11] = assay: Evaluated for seizure threshold test at a dose 30 mg/kg &MST is the metrazole seizure threshold to persistent clonus; type: functional; method in brief: as §3
Mus musculus [12] = assay: Evaluated for seizure threshold test at a dose 50 mg/kg &MST is the metrazole seizure threshold to persistent clonus; type: functional; method in brief: as §3
Mus musculus [13] = assay: Evaluated for seizure threshold test at a dose 300 mg/kg &MST is the metrazole seizure threshold to persistent clonus; type: functional; method in brief: as §3
[14] = tested on: GABA-A receptor; anion channel; assay: Inhibition of binding to GABA-A central benzodiazepine receptor (Inactive); type: protein-complex assay, Mus musculus
Mus musculus [15] = assay: Evaluated for seizure threshold test at a dose 300 mg/kg &MMT is the maximal metrazole threshold to tonic flexion; I = Inactive; type: functional, organism-based; design: dose 300 mg/kg; method in brief: as §3
Mus musculus [16] = assay: Evaluated for seizure threshold test at a dose 30 mg/kg &MST is the metrazole seizure threshold to persistent clonus; I = Inactive; type: functional, organism-based; design: dose 30 mg/kg; method in brief: as §2
Mus musculus [17] = assay: Effective dose (ED50) was determined in sc Met (pentylenetetrazole) seizure threshold test; I = Inactive at all doses including 600 mg/kg; type: functional, organism-based; design: dose 600 mg/kg; method in brief: as §1
[18] = Compound was evaluated for median lethal dose; type: ADME, organism-based; settings: mouse, in vivo
Mus musculus [19] = assay: Evaluated for seizure threshold test at a dose 300 mg/kg & MMT is the maximal metrazole threshold to tonic flexion; I = Inactive.; type: functional, organism-based; design: dose 300 mg/kg; method in brief: as §2
[20] = tested on: GABA-A receptor; anion channel; assay: Inhibition of binding to GABA-A central benzodiazepine receptor (Inactive at 80 uM); type: protein-complex assay, Mus musculus
Mus musculus [21] = assay: Evaluated for seizure threshold test at a dose 75 mg/kg &MST is the metrazole seizure threshold to persistent clonus; I = Inactive.; type: functional, organism-based; design: dose 75 mg/kg; method in brief: as §2
Mus musculus [22] = assay: Evaluated for seizure threshold test at a dose 75 mg/kg &MMT is the maximal metrazole threshold to tonic flexion.; type: functional; method in brief: as §2
Mus musculus [23] = assay: Evaluated for seizure threshold test at a dose 300 mg/kg & MST is the metrazole seizure threshold to persistent clonus; type: functional; method in brief: as §3
[24] = target: GABA-A receptor; anion channel (Mus musculus) (UniProt Q8BHJ7+P26048+Q8QZW7+P50571+Q9R0Y8+P22723+A2AMW3+P62812+Q9JLF1+P26049+P22933+Q9D6F4+P63080+P27681+P16305); assay: Inhibition of binding to GABA-A central benzodiazepine receptor (inactive); type: protein-complex assay
Mus musculus [25] = assay: Evaluated for seizure threshold test at a dose 100 mg/kg & MST is the metrazole seizure threshold to persistent clonus; I = inactive; type: functional, organism-based; design: dose 100 mg/kg; method in brief: as §3
Mus musculus [26] = assay: Evaluated for seizure threshold test at a dose 300 mg/kg & MMT is the maximal metrazole threshold to tonic flexion; I - inactive; type: functional, organism-based; design: dose 300 mg/kg; method in brief: as §3
Mus musculus [27] = assay: Evaluated for seizure threshold test at a dose 100 mg/kg & MMT is the maximal metrazole threshold to tonic flexion; I = inactive; type: functional, organism-based; design: dose 100 mg/kg; method in brief: as §3
Mus musculus [28] = assay: Evaluated for seizure threshold test at a dose 1 mg/kg &MMT is the maximal metrazole threshold to tonic flexion.; type: functional; method in brief: as §3
Mus musculus [29] = assay: Evaluated for seizure threshold test at a dose 1 mg/kg &MST is the metrazole seizure threshold to persistent clonus; type: functional; method in brief: as §3
Mus musculus [30] = assay: Evaluated for seizure threshold test at a dose 0.2 mg/kg &MST is the metrazole seizure threshold to persistent clonus; type: functional; method in brief: as §3
[31] = target: GABA-A receptor; anion channel; assay: Binding affinity for umolar GABA-A central benzodiazepine receptor; type: protein-complex assay, Mus musculus
Mus musculus [32] = assay: Evaluated for seizure threshold test at a dose 0.2 mg/kg &MMT is the maximal metrazole threshold to tonic flexion.; type: functional; method in brief: as §3
Mus musculus [33] = assay: Evaluated for seizure threshold test at a dose 25 mg/kg &MST is the metrazole seizure threshold to persistent clonus; type: functional; method in brief: as §3
Mus musculus [34] = assay: Evaluated for seizure threshold test at a dose 25 mg/kg &MMT is the maximal metrazole threshold to tonic flexion.; type: functional; method in brief: as §2

For `Cc1cc(C(=O)c2ccccc2)c(N)c(C#N)c1C`, the TD50 (Mus musculus [1]) was “Not Active”, the Change (Mus musculus [2]) was “Not significant” and the ED50 (Mus musculus [3]) was “inactive”. The Change (Mus musculus [4]) was “Not significant”.

`Cc1cc(C(=O)C2CCCCC2)c(N)c(C#N)c1C` showed a TD50 [5] of over 600 mg/kg, a Change (Mus musculus [6]) of 17% and an ED50 (Mus musculus [7]) of 410 mg/kg. The Change (Mus musculus [8]) was “Not significant”.

With `Cc1ccccc1-n1c(C)nc2ccccc2c1=O` [METHAQUALONE] the Change (Mus musculus [9]) was 17%, the Change (Mus musculus [10]) was 40% and the Change (Mus musculus [11]) was 18%. The Change (Mus musculus [12]) was 42%.

With `Cc1cc2c(c(C#N)c1C)NC=NC2C1CC1` (configuration not stated) the TD50 (Mus musculus [1]) was “Not Active”, the Change (Mus musculus [2]) was “Not significant” and the ED50 (Mus musculus [3]) was “inactive”. The Change (Mus musculus [4]) was “Not significant”.

Work on `Cc1cc2c(C3CCCCC3)nc(O)nc2c(C#N)c1C` yielded a Change (Mus musculus [13]) of 44%, a TD50 [5] of over 600 mg/kg and an ED50 (Mus musculus [7]) of 260 mg/kg. The IC50 [14] was “Not Active” and the Change (Mus musculus [15]) was “inactive”.

With `Cc1cc2c(-c3ccccc3)ncnc2c(C#N)c1C` the TD50 (Mus musculus [1]) was “Not Active”, the Change (Mus musculus [2]) was “Not significant” and the ED50 (Mus musculus [3]) was “inactive”. The Change (Mus musculus [4]) was “Not significant”.

With `Cc1cc(C(=O)c2ccccc2)c(O)c(C#N)c1C` the TD50 (Mus musculus [1]) was “Not Active”, the Change (Mus musculus [2]) was “Not significant” and the ED50 (Mus musculus [3]) was “inactive”. For the same molecule, the Change (Mus musculus [4]) was “Not significant”.

For `Cc1cc2c(C)ncnc2c(C#N)c1C`, the Change (Mus musculus [16]) was “inactive”, the ED50 (Mus musculus [17]) was “inactive” and the TD50 [5] was 45 mg/kg. For the same molecule, the Change (Mus musculus [9]) was -24%, the LD50 [18] was 150 mg/kg and the IC50 [14] was “Not Active”.

For `Cc1cc2c(c(C#N)c1C)NC=NC2C1CCCCC1` (configuration not stated), the ED50 (Mus musculus [17]) was “inactive”, the TD50 [5] was over 600 mg/kg and the Change (Mus musculus [19]) was “inactive”. The IC50 [20] was “Not Active” and the Change (Mus musculus [8]) was “inactive”.

In the case of `Cc1cc2c(c(C#N)c1C)NC(=O)NC2C` (configuration not stated), the Change (Mus musculus [21]) is reported as “Not significant”, the ED50 (Mus musculus [17]) is reported as “inactive” and the TD50 [5] is reported as 300 mg/kg. It also gave a Change (Mus musculus [22]) of -16%.

With `Cc1cc2c(c(C#N)c1C)NC(=O)CN=C2c1ccccc1` the Change (Mus musculus [23]) was 44%, the Change [24] was “inactive” and the Change (Mus musculus [25]) was “inactive”. The TD50 [5] was over 1000 mg/kg, the Change (Mus musculus [26]) was “inactive” and the LD50 ([18]; read-out: LD) was over 2 mg/kg. For the same molecule, the ED50 (Mus musculus [7]) was 370 mg/kg and the Change (Mus musculus [27]) was “inactive”.

In the case of `O=C1CN=C(c2ccccc2)c2cc(Cl)ccc2N1` [NORDAZEPAM], the Change (Mus musculus [28]) is reported as 35%, the Change (Mus musculus [29]) is reported as 70% and the Change (Mus musculus [30]) is reported as 48%. The ED50 (Mus musculus [7]) was 0.28 mg/kg, the Ki [31] was 73 µM and the Change (Mus musculus [32]) was “inactive”.

In the case of `Cc1cc(C(=O)c2ccccc2Cl)c(N)c(C#N)c1C`, the TD50 (Mus musculus [1]) is reported as “Not Active”, the Change (Mus musculus [2]) is reported as “Not significant” and the ED50 (Mus musculus [3]) is reported as “inactive”. The Change (Mus musculus [4]) was “Not significant”.

In the case of `Cc1cc2c(c(C#N)c1C)NC=NC2C` (configuration not stated), the ED50 (Mus musculus [17]) is reported as “inactive”, the TD50 [5] is reported as 51.5 mg/kg and the Change (Mus musculus [33]) is reported as -36%. The Change (Mus musculus [34]) was -56% and the LD50 [18] was 150 mg/kg.
